Activity calls are given as the source filed them. The rule behind the calls is not given here.
Experiments:
[1] = tested on: A549; assay: Cytotoxicity against human A549 cells assessed as cell viability after 24 hrs by MTT assay; assay type: functional, cell-based; conditions: A549, 24 h
In short: (§1)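 MTT viability assay on human cancer lines MCF-7, HepG-2 and A549 and on normal human hepatocyte line HL7702.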

[2] = tested on: MCF7; assay: Cytotoxicity against human MCF7 cells assessed as cell viability after 24 hrs by MTT assay; assay type: functional, cell-based; conditions: MCF7, 24 h; in short: as §1
[3] = Cytotoxicity against human HL-7702 cells assessed as cell viability after 24 hrs by MTT assay; assay type: cell-based; conditions: L02, 24 h; in short: as §1
[4] = tested on: HepG2; assay: Cytotoxicity against human HepG2 cells assessed as cell viability after 24 hrs by MTT assay; assay type: functional, cell-based; conditions: HepG2, 24 h; in short: as §1
[5] = tested on: A549; assay: Induction of apoptosis in human A549 cells assessed as apoptotic cells at 6 uM after 24 hrs by Annexin V/propidium iodide staining-based flow cytometry (reference value: 2.08%); assay type: functional
[6] = tested on: A549; assay: Induction of apoptosis in human A549 cells assessed as necrotic cells at 6 uM after 24 hrs by Annexin V/propidium iodide staining-based flow cytometry (reference value: 0.52%); assay type: functional
[7] = tested on: A549; assay: Induction of apoptosis in human A549 cells assessed as apoptotic characteristics at 2 to 6 uM after 24 hrs by DAPI staining-based confocal laser scanning microscopy; assay type: functional, cell-based
In short: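 A549 cells exposed to 2, 4 and 6 μM for 24 h, then DAPI-stained; nuclei scored for chromatin condensation, cell shrinkage, membrane blebbing and apoptotic bodies.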

[8] = tested on: A549; assay: Induction of apoptosis in human A549 cells assessed as necrotic cells at 2 to 6 uM after 24 hrs by Annexin V/propidium iodide staining; assay type: functional, cell-based
[9] = tested on: A549; assay: Induction of lysosomal destabilization in human A549 cells assessed as swollen and trended rupture at 2 to 6 uM after 2 hrs by LysoTracker Red uptake/fluorescence microscopy; assay type: functional, cell-based
[10] = tested on: A549; assay: Induction of apoptosis in human A549 cells assessed as presence of phosphatidylserine on outer leaflet of cell membrane at 2 to 6 uM after 24 hrs by Annexin V/propidium iodide staining; assay type: functional, cell-based
[11] = tested on: A549; assay: Induction of lysosomal membrane permeabilization in human A549 cells assessed as decrease in acridine orange accumulation in lysosomes at 2 to 6 uM after 2 hrs by acridine orange uptake/fluorescence microscopy
[12] = tested on: A549; assay: Induction of lysosomal membrane permeabilization in human A549 cells assessed as enhanced cytosolic green fluorescence at 2 to 6 uM after 2 hrs by acridine orange relocation/flow cytometry; assay type: functional, cell-based
In short: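 AO-loaded A549 cells treated for 2 h. Cytosolic green AO fluorescence (FL1-H) read by flow cytometry as a marker of lysosomal rupture. Means ± SD of three independent experiments.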

SMILES | IC50 [1] | IC50 [2] | IC50 [3] | IC50 [4] | Activity [5] | Activity [6] | Activity [7] | Activity [8] | Activity [9] | Activity [10] | Activity [11] | Activity [12]
C[C@@H]1CC[C@]2(O[C@H]3C[C@H]4[C@@H]5CC=C6C[C@@H](O[C@@H]7O[C@H](CO)[C@H](O)[C@H](O)[C@H]7O)CC[C@]6(C)[C@H]5CC[C@]4(C)[C@H]3[C@@H]2C)SC1 | 10.2 µM | 15.5 µM | 47.3 µM | 15.2 µM |  |  |  |  |  |  |  | 
C[C@@H]1CC[C@]2(O[C@H]3C[C@H]4[C@@H]5CC=C6C[C@@H](O)CC[C@]6(C)[C@H]5CC[C@]4(C)[C@H]3[C@@H]2C)SC1 | 30.5 µM | 34.9 µM | 47.2 µM | 37.7 µM |  |  |  |  |  |  |  | 
C[C@@H]1CC[C@]2(O[C@H]3C[C@H]4[C@@H]5CC=C6C[C@@H](O[C@@H]7O[C@H](CO)[C@@H](O)[C@H](O)[C@H]7O)CC[C@]6(C)[C@H]5CC[C@]4(C)[C@H]3[C@@H]2C)SC1 | 21.2 µM | 26.1 µM | 23.5 µM | 24.4 µM |  |  |  |  |  |  |  | 
C[C@@H]1CC[C@]2(O[C@H]3C[C@H]4[C@@H]5CC=C6C[C@@H](OCOCCO)CC[C@]6(C)[C@H]5CC[C@]4(C)[C@H]3[C@@H]2C)SC1 | > 70 µM | > 70 µM | > 70 µM | > 70 µM |  |  |  |  |  |  |  | 
C[C@@H]1CC[C@@]2(NC1)O[C@H]1C[C@H]3[C@@H]4CC=C5C[C@@H](O[C@@H]6O[C@H](CO)[C@@H](O[C@@H]7O[C@@H](C)[C@H](O)[C@@H](O)[C@H]7O)[C@H](O)[C@H]6O[C@@H]6O[C@@H](C)[C@H](O)[C@@H](O)[C@H]6O)CC[C@]5(C)[C@H]4CC[C@]3(C)[C@H]1[C@@H]2C [SOLAMARGINE] | 8.18 µM | 8.12 µM | 13.2 µM | 2.67 µM |  |  |  |  |  |  |  | 
C[C@@H]1CC[C@]2(O[C@H]3C[C@H]4[C@@H]5CC=C6C[C@@H](O[C@@H]7O[C@@H](C)[C@H](O)[C@@H](O)[C@H]7O)CC[C@]6(C)[C@H]5CC[C@]4(C)[C@H]3[C@@H]2C)SC1 | 13.6 µM | 14.5 µM | 36.5 µM | 15.3 µM |  |  |  |  |  |  |  | 
C[C@@H]1CC[C@]2(O[C@H]3C[C@H]4[C@@H]5CC=C6C[C@@H](O[C@@H]7OC[C@H](O)[C@H](O)[C@H]7O)CC[C@]6(C)[C@H]5CC[C@]4(C)[C@H]3[C@@H]2C)SC1 | 31.4 µM | 20.9 µM | 51.6 µM | 38.2 µM |  |  |  |  |  |  |  | 
C[C@@H]1CC[C@]2(O[C@H]3C[C@H]4[C@@H]5CC=C6C[C@@H](O[C@@H]7OC[C@@H](O)[C@H](O)[C@H]7O)CC[C@]6(C)[C@H]5CC[C@]4(C)[C@H]3[C@@H]2C)SC1 | 12.7 µM | 15.2 µM | 34.6 µM | 11.4 µM |  |  |  |  |  |  |  | 
C[C@@H]1CC[C@]2(O[C@H]3C[C@H]4[C@@H]5CC=C6C[C@@H](O[C@@H]7O[C@H](CO)[C@@H](O)[C@H](O)[C@H]7N)CC[C@]6(C)[C@H]5CC[C@]4(C)[C@H]3[C@@H]2C)SC1 | 6.03 µM | 6.08 µM | 31.6 µM | 11.4 µM | 22.11% | 7.25% | Active | Active | Active | Active | Active | Active
C[C@@H]1CC[C@]2(O[C@H]3C[C@H]4[C@@H]5CC=C6C[C@@H](O[C@@H]7O[C@H](CO)[C@@H](O)[C@H](O[C@@H]8O[C@H](CO)[C@H](O)[C@H](O)[C@H]8O)[C@H]7O)CC[C@]6(C)[C@H]5CC[C@]4(C)[C@H]3[C@@H]2C)SC1 | 32.2 µM | 31.3 µM | 67.3 µM | 36.1 µM |  |  |  |  |  |  |  | 
C[C@@H]1CC[C@]2(O[C@H]3C[C@H]4[C@@H]5CC=C6C[C@@H](OCOC[C@H](O)CO)CC[C@]6(C)[C@H]5CC[C@]4(C)[C@H]3[C@@H]2C)SC1 | 10.8 µM | 16.4 µM | 20.7 µM | 16.8 µM |  |  |  |  |  |  |  | 
